For four compounds, Activity results are on record in ChEMBL document CHEMBL3585265, “Bacteria-Derived Compatible Solutes Ectoine and 5α-Hydroxyectoine Act as Intestinal Barrier Stabilizers to Ameliorate Experimental Inflammatory Bowel Disease” (J Nat Prod, 2015).

Activity calls are given as the source filed them. No cut-off for these calls is given here.

Data set [1] deals with Rattus norvegicus. Put plainly: Anti-colitis activity in Wistar rat assessed as suppression of TNBS-induced colonic TNF-alpha level at 50 to 100 mg/kg, po qd administered for 1 week starting 48 hrs post TNBS induction by ELISA. The format is functional, organism-based. The method in brief:
(§1)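 TNBS colitis in male Wistar rats: 100 mg/kg TNBS in 0.25 mL 50% ethanol, instilled 8 cm into the colon after a 36 h fast. Oral dosing in 1 mL per 200 g rat. Rats were killed 24 h after the last dose. The distal 8 cm colon was rinsed in ice-cold saline and homogenized 10% (w/v) in ice-cold bidistilled water. Mean of ≥6 animals ± SEM.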
On the technique in general: An ELISA detects its analyte on a solid surface through an enzyme-linked reagent.

The test system of data set [2] is Rattus norvegicus. Briefly: Anti-colitis activity in Wistar rat assessed as reduction of TNBS-induced colon mass index at 50 mg/kg, po qd administered for 1 week starting 48 hrs post TNBS induction (reference value: 7.9 mg/g). The format is functional. The essentials:
(§2)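 Male Wistar rats (150–200 g) were fasted 36 h, then given 100 mg/kg TNBS in 0.25 mL 50% ethanol rectally under light ether, with the catheter tip 8 cm from the anus. Oral dosing was in 1 mL per 200 g rat. Rats were killed 24 h after the last dose. Body weight was taken before induction and before necropsy. Ulcer area in the distal 8 cm colon was measured planimetrically (cm2). Colon mass index is colon weight/body weight (mg/g). Mean of ≥6 animals ± SEM.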

In data set [3] the test system is Rattus norvegicus. Briefly: Anti-colitis activity in Wistar rat assessed as reduction of TNBS-induced myeloperoxidase activity at 50 mg/kg, po qd administered for 1 week starting 48 hrs post TNBS induction by spectrophotometric analysis. The format is functional, organism-based. The method in brief: as §1
Data set [4] concerns Rattus norvegicus. Briefly: Anti-colitis activity in Wistar rat assessed as suppression of TNBS-induced reduction of colonic GSH level at 50 to 300 mg/kg, po qd administered for 1 week starting 48 hrs post TNBS induction by spectrophotometric analysis. The format is functional, organism-based. The essentials:
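TNBS colitis in male Wistar rats: 100 mg/kg TNBS in 0.25 mL 50% ethanol given rectally. Colon was taken 24 h after the last oral dose and homogenized 10% (w/v) in ice-cold water. Homogenate was deproteinized with ice-cold 5% sulfosalicylic acid and spun at 3000 rpm for 20 min; GSH was read spectrophotometrically in the supernatant. Mean of ≥6 animals ± SEM.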

Data set [5] deals with Rattus norvegicus. Briefly: Anti-colitis activity in Wistar rat assessed as suppression of TNBS-induced colonic IL-1beta level at 50 to 100 mg/kg, po qd administered for 1 week starting 48 hrs post TNBS induction by ELISA. The format is functional, organism-based. The method in brief:
as §1

Data set [6] has as its system Rattus norvegicus. Put plainly: Anti-colitis activity in Wistar rat assessed as reduction of TNBS-induced ulcerative area at 50 to 300 mg/kg, po qd administered for 1 week starting 48 hrs post TNBS induction (reference value: 4.9 cm2). The format is functional. The method in brief: as §2
For data set [7], the system named is Rattus norvegicus. Put plainly: Anti-colitis activity in Wistar rat assessed as suppression of TNBS-induced body weight reduction at 50 to 300 mg/kg, po qd administered for 1 week starting 48 hrs post TNBS induction. The format is functional, organism-based. The essentials: as §2
Data set [8] concerns Rattus norvegicus. Briefly: Anti-colitis activity in Wistar rat assessed as suppression of TNBS-induced fecal calprotectin level at 100 mg/kg, po qd administered for 1 week starting 48 hrs post TNBS induction by ELISA. The format is functional, organism-based. The essentials:
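Feces were collected before sacrifice from 4 randomly chosen TNBS-colitis rats per group, suspended 1:10 in extraction buffer and incubated 90 min at room temperature. Calprotectin (S100A8/S100A9) was measured by ELISA, with samples incubated 90 min at room temperature. Samples were run in duplicate and medians taken.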

In data set [9] the test system is Rattus norvegicus. Put plainly: Anti-colitis activity in Wistar rat assessed as reduction of TNBS-induced colon mass index at 100 mg/kg, po qd administered for 1 week starting 48 hrs post TNBS induction (reference value: 7.9 mg/g). The format is functional. The method in brief:
as §2

Data set [10] concerns Rattus norvegicus. Put plainly: Anti-colitis activity in Wistar rat assessed as suppression of TNBS-induced colonic TNF-alpha level at 50 to 300 mg/kg, po qd administered for 1 week starting 48 hrs post TNBS induction by ELISA. The format is functional, organism-based. The method in brief: (§3)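 TNBS/ethanol colitis in male Wistar rats, as described; oral once-daily treatment for 1 week beginning 48 h post-induction, sacrifice 24 h after final dose. Distal 8 cm colon excised, rinsed in ice-cold saline, homogenized 10% (w/v) in ice-cold bidistilled water; aliquot assayed for TNF-α and IL-1β by ELISA. At least 6 animals per group, mean ± SEM.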

In data set [11] the test system is Rattus norvegicus. Briefly: Toxicity in Wistar rat assessed as effect on colonic ICAM1 level at 100 mg/kg, po qd administered for 1 week by ELISA. Conditions: in vivo, 168 h. The format is organism-based, Colon. The essentials:
(§4)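 Normal male Wistar rats (150–200 g) underwent the same rectal procedure with saline in place of TNBS. They received water or 100 mg/kg compound orally once daily for 1 week and were killed 24 h after the last dose. The distal 8 cm colon was weighed and homogenized 10% (w/v) in ice-cold bidistilled water. Body weight was taken before instillation and before necropsy.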

Data set [12] has as its system Rattus norvegicus. Briefly: Anti-colitis activity in Wistar rat assessed as reduction of TNBS-induced myeloperoxidase activity at 100 mg/kg, po qd administered for 1 week starting 48 hrs post TNBS induction by spectrophotometric analysis. The format is functional, organism-based.
Data set [13] concerns Rattus norvegicus. Put plainly: Toxicity in Wistar rat assessed as decrease in Hsp70 level at 50 to 300 mg/kg, po qd administered for 1 week starting 48 hrs post TNBS induction by ELISA. The format is organism-based. To be noted: in vivo. The essentials: as §1
Data set [14] has as its system Rattus norvegicus. Briefly: Toxicity in Wistar rat assessed as decrease in Hsp70 level at 100 mg/kg, po qd administered for 1 week by ELISA. The format is organism-based. To be noted: in vivo, 168 h. The method in brief: as §4
For data set [15], the system named is Rattus norvegicus. Put plainly: Toxicity in Wistar rat assessed as effect on TNF-alpha level at 100 mg/kg, po qd administered for 1 week by ELISA. Conditions: in vivo, 168 h. The format is organism-based. The method in brief: as §4
Data set [16] concerns Rattus norvegicus. Briefly: Toxicity in Wistar rat assessed as effect on colonic GSH level at 100 mg/kg, po qd administered for 1 week by spectrophotometric analysis. The format is organism-based, Colon. To be noted: in vivo, 168 h. The method in brief:
as §4

In data set [17] the test system is Rattus norvegicus. Briefly: Toxicity in Wistar rat assessed as effect on body weight at 100 mg/kg, po qd administered for 1 week. Conditions: in vivo, 168 h. The format is organism-based. The essentials:
as §4

Data set [18] concerns Rattus norvegicus. Briefly: Toxicity in Wistar rat assessed as effect on colon mass index at 100 mg/kg, po qd administered for 1 week. The format is organism-based. Conditions: in vivo, 168 h. The essentials:
as §4

Data set [19] relates to Rattus norvegicus. Put plainly: Toxicity in Wistar rat assessed as effect on IL-1beta level at 100 mg/kg, po qd administered for 1 week by ELISA. To be noted: in vivo, 168 h. The format is organism-based. The essentials: as §4
Data set [20] concerns Rattus norvegicus. Put plainly: Toxicity in Wistar rat assessed as effect on myeloperoxidase activity at 100 mg/kg, po qd administered for 1 week by spectrophotometric analysis. The format is organism-based. To be noted: in vivo, 168 h. The essentials:
as §4

Data set [21] relates to Rattus norvegicus. Briefly: Anti-colitis activity in Wistar rat assessed as suppression of TNBS-induced colonic IL-1beta level at 50 to 300 mg/kg, po qd administered for 1 week starting 48 hrs post TNBS induction by ELISA. The format is functional, organism-based. The essentials:
as §3

For data set [22], the system named is Rattus norvegicus. Briefly: Toxicity in Wistar rat assessed as decrease in Hsp70 level at 300 mg/kg, po qd administered for 1 week starting 48 hrs post TNBS induction by ELISA. The format is organism-based. Conditions: in vivo. The method in brief:
as §1

In data set [23] the test system is Rattus norvegicus. Briefly: Anti-colitis activity in Wistar rat assessed as reduction of TNBS-induced colon mass index at 300 mg/kg, po qd administered for 1 week starting 48 hrs post TNBS induction. The format is functional, organism-based. The essentials: (§5)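 Adult male Wistar rats (150−200 g), fasted 36 h, received 0.25 mL 50% (v/v) ethanol containing 100 mg/kg TNBS, instilled 8 cm into colon under light ether. Oral dosing (water vehicle, 1 mL per 200 g) once daily for 1 week from 48 h; sacrifice 24 h after last dose. Body weight recorded before induction and before necropsy. Distal 8 cm colon weighed; mass index as mg/g body weight. n ≥ 6, mean ± SEM.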

In data set [24] the test system is Rattus norvegicus. Put plainly: Anti-colitis activity in Wistar rat assessed as suppression of TNBS-induced reduction of colonic GSH level at 300 mg/kg, po qd administered for 1 week starting 48 hrs post TNBS induction by spectrophotometric analysis. The format is functional, organism-based. The method in brief: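 Colitis induced rectally with 100 mg/kg TNBS in 50% ethanol; oral dosing daily for 1 week from 48 h later. Colon homogenate (10% w/v, ice-cold water) deproteinized with ice-cold 5% sulfosalicylic acid, centrifuged 3000 rpm 20 min; supernatant used for spectrophotometric reduced glutathione estimation. n ≥ 6, mean ± SEM.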

The subject of data set [25] is Rattus norvegicus. Briefly: Anti-colitis activity in Wistar rat assessed as suppression of TNBS-induced body weight reduction at 300 mg/kg, po qd administered for 1 week starting 48 hrs post TNBS induction. The format is functional, organism-based. The essentials: as §5

Consider `CC1=N[C@H](C(=O)O)[C@@H](O)CN1`, for which the result in the data set with Rattus norvegicus [1], with Rattus norvegicus [3], in the data set with Rattus norvegicus [5], in the data set on Rattus norvegicus [7] and with Rattus norvegicus [8] was Active. The Activity with Rattus norvegicus [2] was determined as 4 mg/g; with Rattus norvegicus [6], 1.3 cm2. In addition, in the data set with Rattus norvegicus [4], the outcome was inactive.
For the compound `CC1=N[C@H](C(=O)O)CCN1`, the Activity in the data set with Rattus norvegicus [9] was 4.3 mg/g; in the data set on Rattus norvegicus [11] it was “Non-toxic”; in the data set on Rattus norvegicus [13] it was “Toxic”; in the data set with Rattus norvegicus [14] it was “Toxic”; with Rattus norvegicus [15], “Non-toxic”; in the data set on Rattus norvegicus [16], “Non-toxic”. Also, the Activity was 1.2 cm2 in the data set on Rattus norvegicus [6]; “Non-toxic” in the data set on Rattus norvegicus [17]; “Non-toxic” in the data set with Rattus norvegicus [18]; “Non-toxic” in the data set on Rattus norvegicus [19]; “Non-toxic” with Rattus norvegicus [20]. Further, the result with Rattus norvegicus [10], in the data set with Rattus norvegicus [12], with Rattus norvegicus [7], with Rattus norvegicus [8] and with Rattus norvegicus [21] was Active. Further, the result in the data set with Rattus norvegicus [4] was inactive.
As to `CC1=NC[C@H](O)[C@@H](C(=O)O)N1`, the Activity entry in the data set on Rattus norvegicus [11] is “Non-toxic”; in the data set with Rattus norvegicus [13], “Toxic”; with Rattus norvegicus [14], “Toxic”; in the data set on Rattus norvegicus [15], “Non-toxic”; in the data set on Rattus norvegicus [16], “Non-toxic”; in the data set on Rattus norvegicus [17], “Non-toxic”. In addition, the Activity result in the data set with Rattus norvegicus [18], in the data set on Rattus norvegicus [19] and with Rattus norvegicus [20] was “Non-toxic” in each case.
Take `O=C(O)c1cc(/N=N/c2ccc(S(=O)(=O)Nc3ccccn3)cc2)ccc1O` [SULFASALAZINE]: in the data set on Rattus norvegicus [22], the Activity result is recorded as “Toxic”. Besides, the result in the data set with Rattus norvegicus [23] and in the data set with Rattus norvegicus [25] was Active. The result in the data set on Rattus norvegicus [24] was inactive.
